From ChEMBL document CHEMBL1671644, “Inhibition of human immunodeficiency virus type 1 infection by the candidate microbicide dapivirine, a nonnucleoside reverse transcriptase inhibitor” (Antimicrob Agents Chemother, 2009)

Assays:
[1] = tested on: Human immunodeficiency virus 1; experiment: Antiviral activity against HIV-1 subtype D V022832 infected in human MT4 cells assessed as inhibition of viral replication relative to HIV-1 3B; format: functional
Summary of the method: (§1)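 MT-4 cells (3 x 10^4/well) infected with site-directed mutants or recombinant clinical isolates (200 TCID50/well) with drug, cultured 3 to 5 days. Viability read by MTT colorimetric antivirogram assay. IC50 by nonlinear regression; fold change = IC50 for the test isolate / IC50 for wild-type HIV-1 IIIB tested in parallel (mean or median).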

[2] = tested on: Human immunodeficiency virus 1; experiment: Antiviral activity against HIV-1 SM052 harboring NNTRI 101E and 103N mutant infected in human MT4 cells assessed as inhibition of viral replication relative to HIV-1 3B; format: functional; summary of the method: as §1
[3] = tested on: Human immunodeficiency virus 1; experiment: Antiviral activity against HIV-1 SM051 harboring NNTRI 100I and 103N mutant infected in human MT4 cells assessed as inhibition of viral replication relative to HIV-1 3B; format: functional; summary of the method: as §1
[4] = tested on: Human immunodeficiency virus 1; experiment: Antiviral activity against HIV-1 subtype H V022828 harboring NNRTI K101Q and V179I mutant infected in human MT4 cells assessed as inhibition of viral replication relative to HIV-1 3B; format: functional; summary of the method: as §1
[5] = tested on: Human immunodeficiency virus 1; experiment: Antiviral activity against HIV-1 subtype D V022819 infected in human MT4 cells assessed as inhibition of viral replication relative to HIV-1 3B; format: functional; summary of the method: as §1
[6] = tested on: Human immunodeficiency virus 1; experiment: Antiviral activity against HIV-1 subtype CRF01_AE V029521 infected in human MT4 cells assessed as inhibition of viral replication relative to HIV-1 3B; format: functional
Summary of the method: (§2)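 Recombinant clinical HIV-1 isolates (200 TCID50/well) were tested in MT-4 cells (3 x 10^4/well) over 3–5 days, with an MTT viability read-out. IC50 was fitted by nonlinear regression. Fold change is the isolate IC50 divided by the HIV-1IIIB IC50, tested in parallel.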

[7] = tested on: Human immunodeficiency virus 1; experiment: Antiviral activity against HIV-1 SM030 harboring NNTRI 100I mutant infected in human MT4 cells assessed as inhibition of viral replication relative to HIV-1 3B; format: functional; summary of the method: as §1
[8] = tested on: Human immunodeficiency virus 1; experiment: Antiviral activity against HIV-1 subtype CRF02_AG V022808 infected in human MT4 cells assessed as inhibition of viral replication relative to HIV-1 3B; format: functional; summary of the method: as §1
[9] = tested on: Human immunodeficiency virus 1; experiment: Antiviral activity against HIV-1 SM007 harboring NNTRI 103N mutant infected in human MT4 cells assessed as inhibition of viral replication relative to HIV-1 3B; format: functional; summary of the method: as §1
[10] = tested on: Human immunodeficiency virus 1; experiment: Antiviral activity against HIV-1 subtype CRF02_AG V022825 infected in human MT4 cells assessed as inhibition of viral replication relative to HIV-1 3B; format: functional; summary of the method: as §1
[11] = tested on: Human immunodeficiency virus 1; experiment: Antiviral activity against HIV-1 SM002 harboring NNTRI 181C mutant infected in human MT4 cells assessed as inhibition of viral replication relative to HIV-1 3B; format: functional; summary of the method: as §1
[12] = tested on: Human immunodeficiency virus 1; experiment: Antiviral activity against HIV-1 SM058 harboring NNTRI 227L and 106A mutant infected in human MT4 cells assessed as inhibition of viral replication relative to HIV-1 3B; format: functional; summary of the method: as §1
[13] = tested on: Human immunodeficiency virus 1; experiment: Antiviral activity against HIV-1 SM026 harboring NNTRI 103N and 181C mutant infected in human MT4 cells assessed as inhibition of viral replication relative to HIV-1 3B; format: functional; summary of the method: as §1
[14] = tested on: Human immunodeficiency virus 1; experiment: Antiviral activity against HIV-1 subtype F V029522 infected in human MT4 cells assessed as inhibition of viral replication relative to HIV-1 3B; format: functional; summary of the method: as §1
[15] = tested on: Human immunodeficiency virus 1; experiment: Antiviral activity against HIV-1 subtype B V022812 harboring NNRTI V179I mutant infected in human MT4 cells assessed as inhibition of viral replication relative to HIV-1 3B; format: functional; summary of the method: as §1
[16] = tested on: Human immunodeficiency virus 1; experiment: Antiviral activity against HIV-1 subtype CRF05_DF V022824 harboring NNRTI V106I mutant infected in human MT4 cells assessed as inhibition of viral replication relative to HIV-1 3B; format: functional; summary of the method: as §1
[17] = tested on: Human immunodeficiency virus 1; experiment: Antiviral activity against HIV-1 subtype B V022815 infected in human MT4 cells assessed as inhibition of viral replication relative to HIV-1 3B; format: functional; summary of the method: as §2
[18] = tested on: Human immunodeficiency virus 1; experiment: Antiviral activity against HIV-1 subtype O V029524 harboring NNRTI A98G, V179E and Y181C mutant infected in human MT4 cells assessed as inhibition of viral replication relative to HIV-1 3B; format: functional; summary of the method: as §1
[19] = tested on: Human immunodeficiency virus 1; experiment: Antiviral activity against HIV-1 subtype D V022818 infected in human MT4 cells assessed as inhibition of viral replication relative to HIV-1 3B; format: functional; summary of the method: as §1
[20] = tested on: Human immunodeficiency virus 1; experiment: Antiviral activity against HIV-1 SM034 harboring NNTRI 188L mutant infected in human MT4 cells assessed as inhibition of viral replication relative to HIV-1 3B; format: functional; summary of the method: as §1
[21] = tested on: Human immunodeficiency virus 1; experiment: Antiviral activity against HIV-1 SM024 harboring NNTRI 190A mutant infected in human MT4 cells assessed as inhibition of viral replication relative to HIV-1 3B; format: functional; summary of the method: as §1
[22] = tested on: Human immunodeficiency virus 1; experiment: Antiviral activity against HIV-1 subtype CRF02_AG V022826 infected in human MT4 cells assessed as inhibition of viral replication relative to HIV-1 3B; format: functional; summary of the method: as §1
[23] = tested on: Human immunodeficiency virus 1; experiment: Antiviral activity against HIV-1 subtype C V022816 infected in human MT4 cells assessed as inhibition of viral replication relative to HIV-1 3B; format: functional; summary of the method: as §2
[24] = tested on: Human immunodeficiency virus 1; experiment: Antiviral activity against HIV-1 subtype B V022807 infected in human MT4 cells assessed as inhibition of viral replication relative to HIV-1 3B; format: functional; summary of the method: as §2
[25] = tested on: Human immunodeficiency virus 1; experiment: Antiviral activity against HIV-1 subtype CRF01_AE V022820 infected in human MT4 cells assessed as inhibition of viral replication relative to HIV-1 3B; format: functional; summary of the method: as §1
[26] = tested on: Human immunodeficiency virus 1; experiment: Antiviral activity against HIV-1 subtype B V022811 infected in human MT4 cells assessed as inhibition of viral replication relative to HIV-1 3B; format: functional; summary of the method: as §2
[27] = tested on: Human immunodeficiency virus 1; experiment: Antiviral activity against HIV-1 subtype CRF02_AG V022830 infected in human MT4 cells assessed as inhibition of viral replication relative to HIV-1 3B; format: functional; summary of the method: as §1
[28] = tested on: Human immunodeficiency virus 1; experiment: Antiviral activity against HIV-1 subtype CRF05_DF V022823 infected in human MT4 cells assessed as inhibition of viral replication relative to HIV-1 3B; format: functional; summary of the method: as §1
[29] = tested on: Human immunodeficiency virus 1; experiment: Antiviral activity against HIV-1 subtype B V022814 infected in human MT4 cells assessed as inhibition of viral replication relative to HIV-1 3B; format: functional; summary of the method: as §1
[30] = tested on: Human immunodeficiency virus 1; experiment: Antiviral activity against HIV-1 subtype CRF01_AE V022821 infected in human MT4 cells assessed as inhibition of viral replication relative to HIV-1 3B; format: functional; summary of the method: as §2
[31] = tested on: Human immunodeficiency virus 1; experiment: Antiviral activity against HIV-1 subtype H V029523 harboring NNRTI K101Q and V179I mutant infected in human MT4 cells assessed as inhibition of viral replication relative to HIV-1 3B; format: functional; summary of the method: as §1
[32] = tested on: Human immunodeficiency virus 1; experiment: Antiviral activity against HIV-1 subtype B V022810 harboring NNRTI A98S andK101R mutant infected in human MT4 cells assessed as inhibition of viral replication relative to HIV-1 3B; format: functional; summary of the method: as §1
[33] = tested on: Human immunodeficiency virus 1; experiment: Antiviral activity against HIV-1 subtype B V022813 infected in human MT4 cells assessed as inhibition of viral replication relative to HIV-1 3B; format: functional; summary of the method: as §1
[34] = tested on: Human immunodeficiency virus 1; experiment: Antiviral activity against HIV-1 subtype C V022829 infected in human MT4 cells assessed as inhibition of viral replication relative to HIV-1 3B; format: functional; summary of the method: as §1
[35] = tested on: Human immunodeficiency virus 1; experiment: Antiviral activity against HIV-1 subtype C V022831 infected in human MT4 cells assessed as inhibition of viral replication relative to HIV-1 3B; format: functional; summary of the method: as §1
[36] = tested on: Human immunodeficiency virus 1; experiment: Antiviral activity against HIV-1 subtype H V022827 harboring NNRTI V179I mutant infected in human MT4 cells assessed as inhibition of viral replication relative to HIV-1 3B; format: functional; summary of the method: as §1
[37] = tested on: Human immunodeficiency virus 1; experiment: Antiviral activity against HIV-1 SM012 harboring NNTRI 108I mutant infected in human MT4 cells assessed as inhibition of viral replication relative to HIV-1 3B; format: functional; summary of the method: as §1
[38] = tested on: Human immunodeficiency virus 1; experiment: Antiviral activity against HIV-1 subtype CRF05_DF V022833 harboring NNRTI V179I mutant infected in human MT4 cells assessed as inhibition of viral replication relative to HIV-1 3B; format: functional; summary of the method: as §1
[39] = tested on: Human immunodeficiency virus 1; experiment: Antiviral activity against HIV-1 subtype B V022809 infected in human MT4 cells assessed as inhibition of viral replication relative to HIV-1 3B; format: functional; summary of the method: as §1
[40] = tested on: Human immunodeficiency virus 1; experiment: Antiviral activity against HIV-1 subtype CRF01_AE V022822 infected in human MT4 cells assessed as inhibition of viral replication relative to HIV-1 3B; format: functional; summary of the method: as §1
[41] = tested on: Human immunodeficiency virus 1; experiment: Antiviral activity against HIV-1 subtype CRF01_AE V029525 infected in human MT4 cells assessed as inhibition of viral replication relative to HIV-1 3B; format: functional; summary of the method: as §2
[42] = Toxicity against human cervical tissue explants after 2 hrs by MTT assay
Summary of the method: (§3)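 Ectocervical tissue explants, uninfected, exposed to drug for 2 or 24 h at 37°C. Viability by MTT dye reduction per milligram tissue, read right after exposure or after overnight culture following the 2-h exposure, as percent of unexposed controls. Four donors, each condition in triplicate; CC50 by nonlinear regression.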

[43] = Toxicity against human cervical tissue explants after 24 hrs by MTT assay; summary of the method: as §3

SMILES: Cc1ccnc2c1NC(=O)c1cccnc1N2C1CC1 [NEVIRAPINE]
- Ratio IC50 [1]: 0.9
- Ratio IC50 [2]: 22
- Ratio IC50 [3]: 22
- Ratio IC50 [4]: 1.1
- Ratio IC50 [5]: 1
- Ratio IC50 [6]: 1.4
- Ratio IC50 [7]: 5
- Ratio IC50 [8]: 0.8
- Ratio IC50 [9]: 22
- Ratio IC50 [10]: 0.7
- Ratio IC50 [11]: 222
- Ratio IC50 [12]: 22
- Ratio IC50 [13]: 222
- Ratio IC50 [14]: 2.1
- Ratio IC50 [15]: 0.8
- Ratio IC50 [16]: 3.1
- Ratio IC50 [17]: 1
- Ratio IC50 [18]: 89
- Ratio IC50 [19]: 0.5
- Ratio IC50 [20]: 222
- Ratio IC50 [21]: 96
- Ratio IC50 [22]: 0.4
- Ratio IC50 [23]: 3.8
- Ratio IC50 [24]: 3.4
- Ratio IC50 [25]: 1.3
- Ratio IC50 [26]: 3.4
- Ratio IC50 [27]: 1.3
- Ratio IC50 [28]: 0.9
- Ratio IC50 [29]: 2.4
- Ratio IC50 [30]: 1.2
- Ratio IC50 [31]: 1.4
- Ratio IC50 [32]: 1.7
- Ratio IC50 [33]: 1
- Ratio IC50 [34]: 0.6
- Ratio IC50 [35]: 0.9
- Ratio IC50 [36]: 0.4
- Ratio IC50 [37]: 1
- Ratio IC50 [38]: 1.7
- Ratio IC50 [39]: 5
- Ratio IC50 [40]: 0.8
- Ratio IC50 [41]: 7

SMILES: CCCCCCCCCc1ccc(OCCOCCOCCOCCOCCOCCOCCOCCOCCO)cc1 [NONOXYNOL 9]
- CC50 [42]: 0.07%
- CC50 [43]: 0.003%
